Measurements of several laboratories.
Lines come from different studies, so protocols differ.
Effect on: metabolic stability
Species: human

Compound | system | conditions | endpoint | result
Cn1c(=O)ccc2ccc(F)c(CCNC[C@H]3CN(c4cnc5c(n4)NC(=O)CO5)C(=O)O3)c21 | hepatocytes | 0.5 µM | hepatocyte CLint | 2 µL/min/10⁶ cells
CNC(C)Cc1ccc2nsnc2c1 (stereo not shown) | liver microsomes | 0.5 µM | scaled CLint | 11.2 mL/min/kg
CONC(=O)[C@H]1[C@@H](O)[C@@]2(O)c3c(OC)cc(OC)cc3O[C@@]2(c2ccc(OC)cc2)[C@@H]1c1ccccc1 | liver microsomes | – | microsomal CLint | 11.6 µL/min/mg
O=C(O[C@H]1CCC[C@@]2(C1)OOC1(O2)C2CC3CC(C2)CC1C3)N1CCCCC1 (stereo partly shown) | liver microsomes | – | microsomal CLint | < 11.6 µL/min/mg
CN1C(=O)Cc2ccc(F)c(CCNCC[C@H]3CN(c4ccc5c(n4)NC(=O)CO5)C(=O)O3)c21 | hepatocytes | 0.5 µM | hepatocyte CLint | < 8.2 µL/min/10⁶ cells
Cc1ncc2n1-c1ccc(Cl)cc1C(c1ccccc1F)=NC2 | hepatocytes | 0.5 µM, pH 7.4 | hepatocyte CLint | 57.7 µL/min/10⁶ cells
C[C@]12CC[C@H]3[C@@H](CCC4=CC(=O)CC[C@@]43C)[C@@H]1CC[C@@H]2O | hepatocytes | 1 µM | hepatocyte CLint | 110 µL/min/10⁶ cells
CC(C)C[C@H](NC(=O)[C@@H]1COCCCCCCC(=O)NCC(=O)N2CCC[C@H]2C(=O)N1)C(=O)[C@@]1(C)CO1 | liver microsomes | 2 µM, 1 h | scaled CLint | 51.7 mL/min/kg
COc1ccc2c(c1)[C@]13CCCC[C@@H]1[C@H](C2)N(C)CC3 | hepatocytes | 0.5 µM, pH 7.4 | hepatocyte CLint | 19 µL/min/10⁶ cells
COCC1=N[C@@]2(O)[C@H](C(=O)N(C)OC)[C@@H](c3ccccc3)[C@]3(c4ccc(OC)cc4)Oc4cc(OC)cc(OC)c4[C@]23N1 | liver microsomes | 1 µM, pH 7.4 | microsomal CLint | 55.8 µL/min/mg
